Compounds with a hit are over-represented: about 2.3% of the library has one in this group of screens.
TRPC4 PAM = TRPC4 (mouse) allosteric potentiation; Q9QUQ5; HEK293 TRPC4beta/mu-opioid, DAMGO EC20, Fluo-4 Ca2+ flux; stronger effect = higher value; B-score at 10 µM; 310,000 tested, 0.42% active;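 active = B-score of calcium response area above 5 SD of library B-scores, with initial fluorescence ratio within 5 SD of library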;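 also: B-score of integrated fluorescence ratio over time as area under calcium response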
TRPC6 activator = activates the mouse TRPC6 cation channel; HEK293-TRPC6 membrane potential dye fluorescence; stronger effect = higher value; B-score at 10 µM; 310,000 tested, 0.13% active; AID 2550;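 active = B-score of the integrated fluorescence ratio above library mean plus 3 SD, and starting fluorescence ratio within library mean plus 5 SD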;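 also: higher score means more depolarization so channel activation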
Target sequence (Q61143 whole entry, looked up): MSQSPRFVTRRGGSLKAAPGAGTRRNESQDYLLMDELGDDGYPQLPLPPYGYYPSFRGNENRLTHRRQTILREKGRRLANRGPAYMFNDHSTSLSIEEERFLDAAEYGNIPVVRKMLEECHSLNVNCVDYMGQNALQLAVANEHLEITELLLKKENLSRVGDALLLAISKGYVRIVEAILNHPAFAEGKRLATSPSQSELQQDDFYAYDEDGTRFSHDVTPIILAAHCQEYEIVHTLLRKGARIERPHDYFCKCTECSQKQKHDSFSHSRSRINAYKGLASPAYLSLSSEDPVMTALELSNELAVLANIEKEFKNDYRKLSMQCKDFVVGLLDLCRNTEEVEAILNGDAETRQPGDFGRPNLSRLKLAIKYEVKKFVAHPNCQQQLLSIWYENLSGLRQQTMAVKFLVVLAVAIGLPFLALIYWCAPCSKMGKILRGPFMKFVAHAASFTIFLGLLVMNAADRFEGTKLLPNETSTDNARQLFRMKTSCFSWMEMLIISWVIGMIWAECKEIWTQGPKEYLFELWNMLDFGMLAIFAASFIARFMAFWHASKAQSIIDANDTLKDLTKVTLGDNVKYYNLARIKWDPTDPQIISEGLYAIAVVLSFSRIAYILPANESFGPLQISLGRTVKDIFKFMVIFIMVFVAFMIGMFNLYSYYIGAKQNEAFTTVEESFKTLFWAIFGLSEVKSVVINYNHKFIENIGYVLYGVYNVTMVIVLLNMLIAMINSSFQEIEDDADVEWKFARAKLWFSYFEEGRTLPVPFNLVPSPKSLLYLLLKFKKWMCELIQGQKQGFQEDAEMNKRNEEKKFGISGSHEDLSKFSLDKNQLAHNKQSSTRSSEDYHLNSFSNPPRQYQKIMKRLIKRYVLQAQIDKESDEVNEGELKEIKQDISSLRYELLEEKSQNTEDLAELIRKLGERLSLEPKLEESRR
TRPC6 inhibitor = mouse TRPC6 channel inhibition; Q61143; HEK293-TRPC6, membrane potential dye, ACh-evoked depolarization; stronger effect = lower value; B-score at 10 µM; 310,000 tested, 1.1% active;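 active = B-score under library mean minus 3 SD, initial fluorescence not abnormally high, positive integrated signal ratio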;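 also: B-score derived from integrated fluorescence ratio over the kinetic read; more negative B-score means stronger inhibition of depolarization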
TRPC4 inh = TRPC4 (mouse) channel inhibition. B-score at 10 µM. 300,000 tested, 0.39% active. HEK293 TRPC4beta/mu-opioid, DAMGO-evoked Fluo4 calcium flux; stronger effect = lower value. AID 2247;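 active = B-score over 3 SD under the library average, no early fluorescence shift, positive overall ratio signal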
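Test system – stable TRPC4beta/mu-opioid receptor HEK293 cells · Probe or stimulus – DAMGO, a submaximal dose followed by a maximal one · Dosing – one concentration per compound · Signal – Fluo4 calcium fluorescence by kinetic imaging, 5 s 1 Hz baseline · Evaluation – per-well B score of integrated baseline-normalized Fluo4 ratio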
TRPC4 agonist = TRPC4 (mouse) channel activation; 310,000 tested, 0.49% active; HEK293 TRPC4beta/mu-opioid, Fluo4 calcium fluorescence; stronger effect = higher value; B-score at 10 µM;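 active = B-score above 5 SD of library B-scores, and initial fluorescence ratio not above library mean plus 5 SD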;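 also: positive B-score marks a calcium rise read as TRPC4 activation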
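Assay system: HEK293 stable line with TRPC4beta plus mu-opioid receptor. Times: dye 45 min RT, read 110 s. Measured by: kinetic Fluo4 calcium fluorescence. Measure: B score of integrated ratio. Controls: assay buffer as low control, maximal DAMGO as high control.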
* = called active by the depositor; i = inactive.

SMILES	TRPC4 PAM	TRPC6 activator	TRPC6 inhibitor	TRPC4 inh	TRPC4 agonist
CC(C)Oc1cccc(C(=O)C2CCCN(Cc3cnn(C(C)C)c3)C2)c1 (stereo not drawn)	i	i	i	-6*	i
ClC(Cl)(Cl)c1nc2ccccc2n2nncc12	i	i	i	i	i
Cn1nc(C(F)(F)F)c(-c2ccc(Br)cc2)c1NC(=O)Nc1ccc(F)cc1F	i	i	i	i	i
CN(C)CC(=O)N1c2ccccc2Sc2ccc(Cl)cc21	i	i	i	i	i
C/C(CC(=O)N(C(C)C)C(C)C)=N\NC(=O)COc1ccc(Cl)cc1Cl	i	i	i	-6*	i
O=C(CC1C(=O)NCCN1Cc1cccc(Oc2ccccc2)c1)NCCc1ccccn1 (stereo not drawn)	i	i	i	i	115*
CCOC(=O)C1CCN(C(=O)Cc2ccc(-c3ccccc3)cc2)CC1	i	i	i	i	i
CCn1nc([N+](=O)[O-])c(C(C#N)c2nc3ccccc3n2C)c(Cl)c1=O (stereo not drawn)	i	i	i	i	i
CO/N=C/c1ccc(N2CCN(C(=O)c3ccc(F)cc3)CC2)c([N+](=O)[O-])c1	i	i	i	i	i
CN(C)CCNc1nc(-c2ccccc2)nnc1C(F)(F)F	i	i	i	i	i
N#Cc1ccc(OCC(O)CN2CCN(c3ncc(C(F)(F)F)cc3Cl)CC2)cc1 (stereo not drawn)	25*	i	i	i	i
CC(=O)Nc1ccc(CN2CCCC(C(=O)c3ccc(C(F)(F)F)cc3)C2)cc1 (stereo not drawn)	i	i	i	i	234*
Cc1cc(N2CCOCC2)nc2ccc(NC(=S)NCCC(C)C)cc12	i	i	i	i	i
CCCCN(C)C(=O)c1cn(C)c2ccc(S(=O)(=O)N(C)C)cc2c1=O	14*	i	i	i	i
NCC(c1ccc(Cl)cc1Cl)c1c[nH]c2ccccc12 (stereo not drawn)	26*	i	i	i	i
CCCOc1ccc(C(=O)NNC(=S)NC(C)=O)cc1	i	i	i	i	i
COc1cc(OC)cc(C(=O)Nc2ccc(Nc3ccccc3)cc2)c1	i	i	-5.05*	i	i
COc1ccc(F)cc1S(=O)(=O)N1CCC2(CC1)OCCN2S(=O)(=O)c1cccs1	i	i	i	i	i
COc1ccc(OCC(=O)Nc2ccccc2N2CCN(C)CC2)cc1	i	i	i	-6*	i
CC(C)(C)c1ccc(C(=O)NCC(=O)OCCN2C(=O)c3ccccc3C2=O)cc1	i	i	i	i	i
CCCOc1ccc(C(=O)NNC(=S)NC(=O)c2cccs2)cc1	i	i	i	i	175*
CCC(C)(C)NC(=O)CN(C(=O)C(=O)Nc1ccc2c(c1)OCCO2)C1CC1	i	i	i	i	i
O=[N+]([O-])c1ccc(CN2CCN(Cc3c[nH]c4ccccc34)CC2)cc1	i	i	i	-6*	i
CCOC(=O)C(CCCCCOc1ccc([N+](=O)[O-])cc1)C(=O)OCC	23*	i	i	i	i
Cc1ccc(/C=C/C(=O)OCc2nc(N)nc(Nc3ccccc3C)n2)o1	i	i	i	i	i
SMILES	TRPC4 PAM	TRPC6 activator	TRPC6 inhibitor	TRPC4 inh	TRPC4 agonist
O=C(CCNC(=O)c1ccc(Br)cc1)Nc1ccccc1N1CCCCC1	i	i	i	-6*	i
CCc1ccc(O)c(CNCCNCc2cc(CC)ccc2O)c1	i	i	i	i	i
Cc1oc2cc3oc(=O)c(CCC(=O)N4C[C@H]5C[C@@H](C4)c4cccc(=O)n4C5)c(C)c3cc2c1C	i	i	i	i	i
Cc1cc(Cl)c2oc(C(=O)N(C)Cc3nccn3C)c(C)c2c1	i	i	i	-7*	i
CC1(c2ccc(Cl)cc2Cl)OCC(Cn2ccnc2)O1 (stereo not drawn)	i	i	i	i	105*
CC(C)(C)c1cc(Cl)ccc1OCCn1ccnc1	42*	i	i	i	63*
Cc1cc2c(n1-c1ccc(C(=O)O)cc1)CCCCC2	i	i	i	i	i
Cc1cc(Nc2ccc3c(c2)OCCO3)c2ccccc2n1	i	i	i	i	i
CC(=O)Nc1ccc(NC(=O)[C@@H](NC(=O)N2C[C@H]3C[C@@H](C2)c2cccc(=O)n2C3)C(C)C)cc1	i	i	i	i	i
O=[N+]([O-])c1ccccc1CN1CCN(S(=O)(=O)c2ccccc2)CC1	17*	i	i	i	i
COCCNCC(O)CON=C1c2ccccc2-c2ccccc21 (stereo not drawn)	i	i	i	i	55*
Cc1ccc(C)c(NS(=O)(=O)c2c(C)nn(C)c2C)c1	i	i	i	i	i
COc1cc(C(=O)NCC(=O)N/N=C/c2cccnc2)cc(OC)c1OC	i	i	i	i	i
CC(=C/c1ccccc1)/C=N/n1c(-c2ccncc2)n[nH]c1=S	15*	i	i	i	i
CC(C)(C)c1cc(CCC(=O)NNC(=O)c2ccco2)cc(C(C)(C)C)c1O	i	i	i	i	i
CC1=C(C(=O)NCCN2CCN(C)CC2)C2(CCC(C)CC2)OC1=O (stereo not drawn)	22*	i	i	i	i
COc1ccc(NC(=O)CN2CCC(n3c(C)nc4cc(F)ccc43)CC2)c(OC)c1	i	i	i	i	i
CN(C)C(CNC(=O)CSc1nnc(-c2ccco2)o1)c1ccccc1 (stereo not drawn)	i	i	i	i	64*
COc1cccc(CN2CCNC(=O)C2CC(=O)NCCc2ccccn2)c1 (stereo not drawn)	i	i	i	i	54*
COc1ccccc1NC(=O)C1(c2ccccc2)CCCC1	13*	i	i	i	i
CN(C)CCNC(=O)c1scc2c1CCCC2	i	i	i	i	142*
CCn1cc(CN2CCC(n3nccc3NC(=O)CCOc3ccccc3)CC2)cn1	i	i	i	i	72*
CC(C)C(=O)Nc1c2c(nn1-c1ccc([N+](=O)[O-])cc1)CS(=O)(=O)C2	i	i	i	i	i
CCOc1cc(CN2CCCC(C(=O)c3cccc(C(F)(F)F)c3)C2)ccc1O (stereo not drawn)	i	i	i	-7*	i
COc1ccc(CNCc2cccc(Oc3ccccc3)c2)cc1	i	i	i	-6*	i
O=C(/C=C/c1ccccc1)NCC(=O)N/N=C/c1ccco1	i	i	i	i	i
CCCNC(=O)NC(=O)c1cnccc1C(F)(F)F	i	i	i	i	i

Compound activity deposited in PubChem BioAssay by Johns Hopkins Ion Channel Center.
